Laboratory results reported in ChEMBL document CHEMBL4229449, “Synthesis and antimicrobial studies of hydrazone derivatives of 4-[3-(2,4-difluorophenyl)-4-formyl-1H-pyrazol-1-yl]benzoic acid and 4-[3-(3,4-difluorophenyl)-4-formyl-1H-pyrazol-1-yl]benzoic acid” (Bioorg Med Chem Lett, 2018).
Converted amounts (≈) assume the structure as drawn. The source made the active and inactive calls. The calls are words filed in the database; no cut-off is given here.

How the values were obtained:
Acinetobacter baumannii = test: Antimicrobial activity against Acinetobacter baumannii by broth microdilution method; format: functional
Staphylococcus aureus [1] = test: Antimicrobial activity against methicillin-resistant Staphylococcus aureus by broth microdilution method; format: functional
Staphylococcus aureus [2] = test: Antimicrobial activity against Staphylococcus aureus by broth microdilution method; format: functional
Pseudomonas aeruginosa = test: Antimicrobial activity against Pseudomonas aeruginosa by broth microdilution method; format: functional, organism-based
Bacillus subtilis = test: Antimicrobial activity against Bacillus subtilis by broth microdilution method; format: functional
Klebsiella aerogenes = test: Antimicrobial activity against Enterobacter aerogenes by broth microdilution method; format: functional, organism-based
[3] = system: Panel NCI-60 (60 carcinoma cell lines); test: Cytotoxicity against human NCI60 cells assessed as reduction in cell viability at 10 uM after 24 hrs by resazurin dye based method
HEK293 [4] = test: Cytotoxicity against human HEK293 cells assessed as reduction in cell viability at 25 to 50 ug/ml after 24 hrs by resazurin dye based method; conditions: hek293, 24 h
Procedure, shortened: (§1)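 HEK-293 human embryonic kidney cells were exposed to test compounds at 25 and 50 μg/mL and incubated for 24 h. Growth inhibition was read by resazurin assay and expressed as percent cell viability.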

HEK293 [5] = test: Cytotoxicity against human HEK293 cells assessed as reduction in cell viability at 50 ug/ml after 24 hrs by resazurin dye based method; conditions: hek293, 24 h; procedure, shortened: as §1
Staphylococcus aureus [6] = test: Growth inhibition of methicillin-resistant Staphylococcus aureus LAC after 20 to 24 hrs by resazurin dye based method; format: functional
Staphylococcus aureus [7] = test: Growth inhibition of methicillin-sensitive Staphylococcus aureus UAMS-1 after 20 to 24 hrs by resazurin dye based method; format: functional

Molecule | MIC (Acinetobacter baumannii) | MIC (Staphylococcus aureus [1]) | MIC (Staphylococcus aureus [2]) | MIC (Pseudomonas aeruginosa) | MIC (Bacillus subtilis) | MIC (Klebsiella aerogenes) | Activity [3] | Activity (HEK293 [4]) | Activity (HEK293 [5]) | MIC (Staphylococcus aureus [6]) | MIC (Staphylococcus aureus [7])
O=C(O)c1ccc(N/N=C/c2cn(-c3ccc(C(=O)O)cc3)nc2-c2ccc(F)c(F)c2)cc1 | inactive | inactive | inactive | inactive | inactive | inactive |  |  |  |  | 
O=C(O)c1ccc(-n2cc(/C=N/Nc3ccccc3)c(-c3ccc(F)cc3F)n2)cc1 | 25 µg/mL (≈ 59.8 µM) | 25 µg/mL (≈ 59.8 µM) | 25 µg/mL (≈ 59.8 µM) | inactive | 25 µg/mL (≈ 59.8 µM) | inactive | Non-Toxic | Non-Toxic | > 80% |  | 
O=C(O)c1ccc(-n2cc(/C=N/Nc3cccc(F)c3)c(-c3ccc(F)c(F)c3)n2)cc1 | 6.25 µg/mL (≈ 14.3 µM) | 12.5 µg/mL (≈ 28.6 µM) | 12.5 µg/mL (≈ 28.6 µM) | inactive | 12.5 µg/mL (≈ 28.6 µM) | inactive | Non-Toxic | Non-Toxic | > 80% |  | 
O=C(O)c1cn(C2CC2)c2cc(N3CCNCC3)c(F)cc2c1=O [CIPROFLOXACIN] |  |  |  |  | 1.56 µg/mL (≈ 4.71 µM) |  |  |  |  |  | 
O=C(O)c1ccc(-n2cc(/C=N/Nc3c(F)c(F)cc(F)c3F)c(-c3ccc(F)c(F)c3)n2)cc1 | inactive | 12.5 µg/mL (≈ 25.5 µM) | 12.5 µg/mL (≈ 25.5 µM) | inactive | 6.25 µg/mL (≈ 12.7 µM) | inactive |  |  |  |  | 
O=C(O)c1ccc(-n2cc(/C=N/Nc3cc(F)ccc3F)c(-c3ccc(F)cc3F)n2)cc1 | 12.5 µg/mL (≈ 27.5 µM) | 12.5 µg/mL (≈ 27.5 µM) | 12.5 µg/mL (≈ 27.5 µM) | inactive | 3.12 µg/mL (≈ 6.87 µM) | inactive |  |  |  |  | 
O=C(O)c1ccc(-n2cc(/C=N/Nc3ccccc3F)c(-c3ccc(F)c(F)c3)n2)cc1 | 6.25 µg/mL (≈ 14.3 µM) | 12.5 µg/mL (≈ 28.6 µM) | 12.5 µg/mL (≈ 28.6 µM) | inactive | 12.5 µg/mL (≈ 28.6 µM) | inactive | Non-Toxic | Non-Toxic | > 80% |  | 
O=C(O)c1ccc(-n2cc(/C=N/Nc3ccc(Cl)cc3)c(-c3ccc(F)c(F)c3)n2)cc1 | 1.56 µg/mL (≈ 3.44 µM) | 6.25 µg/mL (≈ 13.8 µM) | 6.25 µg/mL (≈ 13.8 µM) | inactive | 6.25 µg/mL (≈ 13.8 µM) | inactive | Non-Toxic | Non-Toxic | > 80% |  | 
O=C(O)c1ccc(-n2cc(/C=N/Nc3ccccc3F)c(-c3ccc(F)cc3F)n2)cc1 | 12.5 µg/mL (≈ 28.6 µM) | 25 µg/mL (≈ 57.3 µM) | 25 µg/mL (≈ 57.3 µM) | inactive | 12.5 µg/mL (≈ 28.6 µM) | inactive | Non-Toxic | Non-Toxic | > 80% |  | 
O=C(O)c1ccc(-n2cc(/C=N/N3CCCCC3)c(-c3ccc(F)cc3F)n2)cc1 | inactive | inactive | inactive | inactive | inactive | inactive |  |  |  |  | 
CN[C@H](CC(C)C)C(=O)N[C@H]1C(=O)N[C@@H](CC(N)=O)C(=O)N[C@H]2C(=O)N[C@H]3C(=O)N[C@H](C(=O)N[C@H](C(=O)O)c4cc(O)cc(O)c4-c4cc3ccc4O)[C@H](O)c3ccc(c(Cl)c3)Oc3cc2cc(c3O[C@@H]2O[C@H](CO)[C@@H](O)[C@H](O)[C@H]2O[C@H]2C[C@](C)(N)[C@H](O)[C@H](C)O2)Oc2ccc(cc2Cl)[C@H]1O [VANCOMYCIN] |  | 12.5 µg/mL (≈ 8.63 µM) | 6.25 µg/mL (≈ 4.31 µM) |  |  |  |  |  |  |  | 
O=C(O)c1ccc(-n2cc(/C=N/Nc3ccccc3)c(-c3ccc(F)c(F)c3)n2)cc1 | 6.25 µg/mL (≈ 14.9 µM) | 25 µg/mL (≈ 59.8 µM) | 25 µg/mL (≈ 59.8 µM) | inactive | 25 µg/mL (≈ 59.8 µM) | inactive | Non-Toxic | Non-Toxic | > 80% |  | 
CN1CCN(/N=C/c2cn(-c3ccc(C(=O)O)cc3)nc2-c2ccc(F)cc2F)CC1 | inactive | inactive | inactive | inactive | inactive | inactive |  |  |  |  | 
O=C(O)c1ccc(-n2cc(/C=N/Nc3ccc(Br)cc3)c(-c3ccc(F)cc3F)n2)cc1 | 1.56 µg/mL (≈ 3.14 µM) | 12.5 µg/mL (≈ 25.1 µM) | 12.5 µg/mL (≈ 25.1 µM) | inactive | 12.5 µg/mL (≈ 25.1 µM) | inactive | Non-Toxic | Non-Toxic | > 80% | 25 µg/mL (≈ 50.3 µM) | 25 µg/mL (≈ 50.3 µM)
O=C(O)c1ccc(-n2cc(/C=N/Nc3ccc(Br)cc3)c(-c3ccc(F)c(F)c3)n2)cc1 | 0.78 µg/mL (≈ 1.57 µM) | 1.56 µg/mL (≈ 3.14 µM) | 3.12 µg/mL (≈ 6.27 µM) | inactive | 1.56 µg/mL (≈ 3.14 µM) | inactive | Non-Toxic | Non-Toxic | > 80% | 12.5 µg/mL (≈ 25.1 µM) | 12.5 µg/mL (≈ 25.1 µM)
O=C(O)c1ccc(-n2cc(/C=N/Nc3cccc(F)c3)c(-c3ccc(F)cc3F)n2)cc1 | 6.25 µg/mL (≈ 14.3 µM) | 25 µg/mL (≈ 57.3 µM) | 25 µg/mL (≈ 57.3 µM) | inactive | 12.5 µg/mL (≈ 28.6 µM) | inactive | Non-Toxic | Non-Toxic | > 80% |  | 
CN1CCN(/N=C/c2cn(-c3ccc(C(=O)O)cc3)nc2-c2ccc(F)c(F)c2)CC1 | inactive | inactive | inactive | inactive | inactive | inactive |  |  |  |  | 
O=C(O)c1ccc(-n2cc(/C=N/Nc3c(F)c(F)c(F)c(F)c3F)c(-c3ccc(F)cc3F)n2)cc1 | inactive | inactive | inactive | inactive | inactive | inactive |  |  |  |  | 
O=C(O)c1ccc(-n2cc(/C=N/Nc3ccc(F)cc3)c(-c3ccc(F)c(F)c3)n2)cc1 | 6.25 µg/mL (≈ 14.3 µM) | 25 µg/mL (≈ 57.3 µM) | 25 µg/mL (≈ 57.3 µM) | inactive | 25 µg/mL (≈ 57.3 µM) | inactive | Non-Toxic | Non-Toxic | > 80% |  | 
O=C(O)c1ccc(-n2cc(/C=N/Nc3ccc(Cl)cc3Cl)c(-c3ccc(F)c(F)c3)n2)cc1 | 3.12 µg/mL (≈ 6.41 µM) | 1.56 µg/mL (≈ 3.2 µM) | 1.56 µg/mL (≈ 3.2 µM) | inactive | 0.78 µg/mL (≈ 1.6 µM) | inactive |  |  |  | 6.25 µg/mL (≈ 12.8 µM) | 6.25 µg/mL (≈ 12.8 µM)
O=C(O)c1ccc(-n2cc(/C=N/Nc3ccc(Cl)cc3Cl)c(-c3ccc(F)cc3F)n2)cc1 | 12.5 µg/mL (≈ 25.7 µM) | 0.78 µg/mL (≈ 1.6 µM) | 3.12 µg/mL (≈ 6.41 µM) | inactive | 0.78 µg/mL (≈ 1.6 µM) | inactive | Non-Toxic | Non-Toxic | > 80% | 12.5 µg/mL (≈ 25.7 µM) | 25 µg/mL (≈ 51.3 µM)
O=C(O)c1ccc(-n2cc(/C=N/Nc3cc(F)ccc3F)c(-c3ccc(F)c(F)c3)n2)cc1 | 6.25 µg/mL (≈ 13.8 µM) | inactive | inactive | inactive | 3.12 µg/mL (≈ 6.88 µM) | inactive | Non-Toxic | Non-Toxic | 69% |  | 
O=C(O)c1ccc(-n2cc(/C=N/Nc3c(F)c(F)cc(F)c3F)c(-c3ccc(F)cc3F)n2)cc1 | inactive | inactive | inactive | inactive | inactive | inactive |  |  |  |  | 
O=C(O)c1ccc(-n2cc(/C=N/Nc3ccc([N+](=O)[O-])cc3)c(-c3ccc(F)cc3F)n2)cc1 | inactive | inactive | inactive | inactive | inactive | inactive |  |  |  |  | 
O=C(O)c1ccc(-n2cc(/C=N/Nc3ccc(F)cc3)c(-c3ccc(F)cc3F)n2)cc1 | 6.25 µg/mL (≈ 14.3 µM) | 25 µg/mL (≈ 57.3 µM) | 25 µg/mL (≈ 57.3 µM) | inactive | 6.25 µg/mL (≈ 14.3 µM) | inactive |  |  |  |  | 
O=C(O)c1ccc(-n2cc(/C=N/Nc3cccc(C(=O)O)c3)c(-c3ccc(F)cc3F)n2)cc1 | inactive | inactive | inactive | inactive | inactive | inactive |  |  |  |  | 
COLISTIN | 12.5 µg/mL |  |  | 0.78 µg/mL |  | 0.39 µg/mL |  |  |  |  | 
O=C(O)c1ccc(N/N=C/c2cn(-c3ccc(C(=O)O)cc3)nc2-c2ccc(F)cc2F)cc1 | inactive | inactive | inactive | inactive | inactive | inactive |  |  |  |  | 
O=C(O)c1ccc(-n2cc(/C=N/Nc3ccc([N+](=O)[O-])cc3)c(-c3ccc(F)c(F)c3)n2)cc1 | inactive | inactive | inactive | inactive | inactive | inactive |  |  |  |  | 
O=C(O)c1ccc(-n2cc(/C=N/Nc3ccc(C(F)(F)F)cc3)c(-c3ccc(F)c(F)c3)n2)cc1 | 3.12 µg/mL (≈ 6.41 µM) | 0.78 µg/mL (≈ 1.6 µM) | 0.78 µg/mL (≈ 1.6 µM) | inactive | 0.78 µg/mL (≈ 1.6 µM) | inactive | Non-Toxic | Non-Toxic | > 80% | 3.12 µg/mL (≈ 6.41 µM) | 6.25 µg/mL (≈ 12.8 µM)
